Non-standard residues stand in square brackets, D forms with d. Residues, ends and D or L forms follow the SMILES beside them. *: point of attachment. X1 = COc1cc(C(C)OC(=O)N2CO[C@@H]3[C@H](C)O[C@@H](O[C@H]4C[C@](O)(C(=O)CO)Cc5c(O)c6c(c(O)c54)C(=O)c4c(OC)cccc4C6=O)C[C@@H]32)c([N+](=O)[O-])cc1OCC(=O)NCCOCCOCCOCCn1nnc2c1-c1ccccc1CN(C(=O)CCNC(=O)CCN1C(=O)CC(*)C1=O)c1ccccc1-2; X2 = COc1cc(C(C)OC(=O)N[C@H]2C[C@H](O[C@H]3C[C@](O)(C(=O)CO)Cc4c(O)c5c(c(O)c43)C(=O)c3c(OC)cccc3C5=O)O[C@@H](C)[C@H]2O)c([N+](=O)[O-])cc1OCC(=O)NCCOCCOCCOCCn1nnc2c1-c1ccccc1CN(C(=O)CCNC(=O)CCN1C(=O)CC(*)C1=O)c1ccccc1-2; Mpa = O=C(O)CCS
Assays:
[1] = Binding affinity to exosomes in human MDA-MB-231 cells assessed as co-localization of compound with exosomes on plasma membrane at 1 uM after 1 hr using Cy5-labeled peptides by Hoechst-staining based assay; type: ADME, Exosome; conditions: mda-mb-231, 1 h
[2] = Binding affinity to exosomes in human MDA-MB-231 cells assessed as co-localization of compound with exosomes out side nucleus area at 1 uM after 1 to 6 hrs using Cy5-labeled peptides by Hoechst-staining based assay; type: ADME, subcellular, Exosome; conditions: mda-mb-231, 1 µM
Summary of the method: (§1)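 Cy5-labeled L- or D-MARCKS-ED peptide (1 µM) was co-incubated with fluorescent dye-labeled exosomes on MDA-MB-231 cells for 6 h. Peptide and exosome signals were then examined by confocal microscopy, including higher-magnification 3D images, to assess co-localization relative to the nucleus.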

[3] = Binding affinity to exosomes in human MDA-MB-231 cells assessed as co-localization of compound with exosomes at 1 uM after 1 to 6 hrs using Cy5-labeled peptides by Hoechst-staining based assay; type: ADME, subcellular, Exosome; conditions: mda-mb-231, 1 µM; summary of the method: as §1
[4] = Drug uptake in human MDA-MB-231 cells at 5 uM after 3 hrs by NucBlue live cell stain-based confocal microscopy; type: ADME; conditions: mda-mb-231, 3 h
Summary of the method: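 MDA-MB-231 cells exposed to 5 µM conjugate for 3 h, then imaged by confocal microscopy at 40x using anthracycline fluorescence; untreated cells imaged as reference.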

MDA-MB-231 [5] = assay: Growth inhibition of human MDA-MB-231 cells irradiated with UV light for 15 mins followed by 15 mins incubation and measured after 5 days by crystal violet-staining based assay; type: functional, cell-based; conditions: MDA-MB-231, light or radiation study
Summary of the method: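 MDA-MB-231 cells exposed to prodrug at various concentrations for 6 h in medium with 10% FBS, washed twice with PBS, then irradiated 15 min with UV black lamp (320-400 nm, max 350 nm, ~0.8 mW/cm2 at 12 cm). Held 15 min at room temperature, washed, refed, and grown until untreated cells reached 80% confluency or 5 days. Crystal violet read-out; IC50 from growth inhibition curves.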

MDA-MB-231 [6] = assay: Cytotoxicity against human MDA-MB-231 cells at 10 uM after 6 hrs by NucBlue live cell stain-based confocal microscopy; conditions: mda-mb-231, 6 h
MDA-MB-231 [7] = assay: Growth inhibition of human MDA-MB-231 cells measured after 5 days in absence of irradiation by crystal violet-staining based assay; type: cell-based; conditions: MDA-MB-231, 120 h
Summary of the method: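 MDA-MB-231 cells given prodrug at various concentrations for 6 h in medium with 10% FBS, washed twice with PBS. Plate wrapped in aluminum foil to exclude ambient UV, no irradiation. Cells then washed, refed, and grown until untreated cells reached 80% confluency or 5 days. Cell density read by crystal violet staining; IC50 from growth inhibition curves.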

[8] = Drug uptake in human MDA-MB-231 cells at 1 uM after 6 hrs by flow cytometry; type: ADME, cell-based; conditions: mda-mb-231, 6 h
Summary of the method: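 MDA-MB-231 cells incubated 6 h with 1 µM compound. Uptake read by flow cytometry, with fluorescence intensity normalized to untreated cells. Three biologically independent experiments; standard deviation of mean fluorescence intensity.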

MDA-MB-231 [9] = assay: Ratio of IC50 for human MDA-MB-231 cells in absence of irradiation to IC50 for human MDA-MB-231 cells in presence of irradiation
[10] = Induction of exosomes-mediated drug uptake in human […] cells at 1 uM after 6 hrs in presence of cellmask orange-labeled exosomes by Cy5 channel-based assay; conditions: mda-mb-231, 6 h; summary of the method: as §1
[11] = Induction of exosomes-mediated drug uptake in human […] cells at 1 uM after 6 hrs in presence of cellmask orange-labeled exosomes by tritc channel based assay; conditions: mda-mb-231, 6 h; summary of the method: as §1
[12] = Drug uptake in human HMEC cells at 1 uM after 1 to 6 hrs using Cy5-labeled peptides by confocal microscopy
[13] = Drug uptake in human MDA-MB-231 cells at 1 uM after 1 to 6 hrs using Cy5-labeled peptides by confocal microscopy; conditions: mda-mb-231, 1 µM

Row | Drug uptake [12] | Drug uptake [13] | Compound | IC50 (MDA-MB-231 [5]) | IC50 (MDA-MB-231 [7]) | Drug uptake [8] | Ratio IC50 (MDA-MB-231 [9]) | further results
1 |  |  | CC(C)C[C@H](NC(=O)[C@H](CCCCN)NC(=O)[C@H](Cc1ccccc1)NC(=O)[C@H](CO)NC(=O)[C@H](CCCCN)NC(=O)[C@H](CCCCN)NC(=O)[C@H](Cc1ccccc1)NC(=O)[C@H](CO)NC(=O)[C@H](Cc1ccccc1)NC(=O)[C@H](CCCNC(=N)N)NC(=O)[C@H](CCCCN)NC(=O)[C@H](CCCCN)NC(=O)[C@H](CCCCN)NC(=O)[C@H](CCCCN)NC(=O)[C@@H](N)CCCCN)C(=O)N[C@@H](CO)C(=O)NCC(=O)N[C@@H](Cc1ccccc1)C(=O)N[C@@H](CO)C(=O)N[C@@H](Cc1ccccc1)C(=O)N[C@@H](CCCCN)C(=O)N[C@@H](CCCCN)C(=O)N[C@@H](CC(N)=O)C(=O)N[C@@H](CCCCN)C(=O)N[C@@H](CCCCN)C(N)=O |  |  |  |  | Activity [1]: Active; Activity [2]: Active; Activity [3]: Active
2 |  |  | COc1cc(C(C)OC(=O)N2CO[C@@H]3[C@H](C)O[C@@H](O[C@H]4C[C@](O)(C(=O)CO)Cc5c(O)c6c(c(O)c54)C(=O)c4c(OC)cccc4C6=O)C[C@@H]32)c([N+](=O)[O-])cc1OCC(=O)NCCOCCOCCOCCn1nnc2c1-c1ccccc1CN(C(=O)CCNC(=O)CCN1C(=O)CC(SCCC(=O)N[C@H](CCCCN)C(=O)N[C@H](CCCCN)C(=O)N[C@H](CCCCN)C(=O)N[C@H](CCCCN)C(=O)N[C@H](CCCCN)C(=O)N[C@H](CCCNC(=N)N)C(=O)N[C@H](Cc3ccccc3)C(=O)N[C@H](CO)C(=O)N[C@H](Cc3ccccc3)C(=O)N[C@H](CCCCN)C(=O)N[C@H](CCCCN)C(=O)N[C@H](CO)C(=O)N[C@H](Cc3ccccc3)C(=O)N[C@H](CCCCN)C(=O)N[C@H](CC(C)C)C(=O)N[C@H](CO)C(=O)NCC(=O)N[C@H](Cc3ccccc3)C(=O)N[C@H](CO)C(=O)N[C@H](Cc3ccccc3)C(=O)N[C@H](CCCCN)C(=O)N[C@H](CCCCN)C(=O)N[C@H](CC(N)=O)C(=O)N[C@H](CCCCN)C(=O)N[C@H](CCCCN)C(N)=O)C1=O)c1ccccc1-2 (stereo partly specified) | 42 nM | 2 µM | Active | 130 | Drug uptake [4]: Active; Activity (MDA-MB-231 [6]): Toxic
3 |  |  | COc1cc(C(C)OC(=O)N2CO[C@@H]3[C@H](C)O[C@@H](O[C@H]4C[C@](O)(C(=O)CO)Cc5c(O)c6c(c(O)c54)C(=O)c4c(OC)cccc4C6=O)C[C@@H]32)c([N+](=O)[O-])cc1OCC(=O)NCCOCCOCCOCCn1nnc2c1-c1ccccc1CN(C(=O)CCNC(=O)CCN1C(=O)CC(SCCC(=O)N[C@@H](CCCCN)C(=O)N[C@@H](CCCCN)C(=O)N[C@@H](CCCCN)C(=O)N[C@@H](CCCCN)C(=O)N[C@@H](CCCCN)C(=O)N[C@@H](CCCNC(=N)N)C(=O)N[C@@H](Cc3ccccc3)C(=O)N[C@@H](CO)C(=O)N[C@@H](Cc3ccccc3)C(=O)N[C@@H](CCCCN)C(=O)N[C@@H](CCCCN)C(=O)N[C@@H](CO)C(=O)N[C@@H](Cc3ccccc3)C(=O)N[C@@H](CCCCN)C(=O)N[C@@H](CC(C)C)C(=O)N[C@@H](CO)C(=O)NCC(=O)N[C@@H](Cc3ccccc3)C(=O)N[C@@H](CO)C(=O)N[C@@H](Cc3ccccc3)C(=O)N[C@@H](CCCCN)C(=O)N[C@@H](CCCCN)C(=O)N[C@@H](CC(N)=O)C(=O)N[C@@H](CCCCN)C(=O)N[C@@H](CCCCN)C(N)=O)C1=O)c1ccccc1-2 (stereo partly specified) | 15 nM | 2.5 µM | Active | 170 | Drug uptake [4]: Active; Activity (MDA-MB-231 [6]): Toxic
4 | Active | Active | CC(C)C[C@@H](NC(=O)[C@@H](CCCCN)NC(=O)[C@@H](Cc1ccccc1)NC(=O)[C@@H](CO)NC(=O)[C@@H](CCCCN)NC(=O)[C@@H](CCCCN)NC(=O)[C@@H](Cc1ccccc1)NC(=O)[C@@H](CO)NC(=O)[C@@H](Cc1ccccc1)NC(=O)[C@@H](CCCNC(=N)N)NC(=O)[C@@H](CCCCN)NC(=O)[C@@H](CCCCN)NC(=O)[C@@H](CCCCN)NC(=O)[C@@H](CCCCN)NC(=O)[C@H](N)CCCCN)C(=O)N[C@H](CO)C(=O)NCC(=O)N[C@H](Cc1ccccc1)C(=O)N[C@H](CO)C(=O)N[C@H](Cc1ccccc1)C(=O)N[C@H](CCCCN)C(=O)N[C@H](CCCCN)C(=O)N[C@H](CC(N)=O)C(=O)N[C@H](CCCCN)C(=O)N[C@H](CCCCN)C(N)=O |  |  |  |  | Activity [1]: Active; Drug uptake [10]: Active; Drug uptake [11]: Active; Activity [2]: Active; Activity [3]: Active
5 |  |  | CC[C@H](C)[C@H](NC(=O)[C@H](CCCCN)NC(=O)[C@H](CC(=O)O)NC(=O)[C@H](Cc1ccc(O)cc1)NC(=O)[C@H](CC(=O)O)NC(=O)CNC(=O)CNC(=O)CCSC1CC(=O)N(CCC(=O)NCCC(=O)N2Cc3ccccc3-c3c(nnn3CCOCCOCCOCCNC(=O)COc3cc([N+](=O)[O-])c(C(C)OC(=O)N4CO[C@@H]5[C@H](C)O[C@@H](O[C@H]6C[C@](O)(C(=O)CO)Cc7c(O)c8c(c(O)c76)C(=O)c6c(OC)cccc6C8=O)C[C@@H]54)cc3OC)-c3ccccc32)C1=O)C(=O)NCC(=O)N[C@@H](CCCCN)C(=O)N[C@@H](CC(N)=O)C(=O)N[C@@H](CC(=O)O)C(=O)N[C@@H](C)C(N)=O (stereo partly specified) ([Mpa](X1)GGDYDKIGKNDA-NH2) | 1300 nM | 11 µM | Not Active | 8.5 | 
6 |  |  | COc1cc(C(C)OC(=O)N[C@H]2C[C@H](O[C@H]3C[C@](O)(C(=O)CO)Cc4c(O)c5c(c(O)c43)C(=O)c3c(OC)cccc3C5=O)O[C@@H](C)[C@H]2O)c([N+](=O)[O-])cc1OCC(=O)NCCOCCOCCOCCn1nnc2c1-c1ccccc1CN(C(=O)CCNC(=O)CCN1C(=O)CC(SCCC(=O)N[C@@H](CCCCN)C(=O)N[C@@H](CCCCN)C(=O)N[C@@H](CCCCN)C(=O)N[C@@H](CCCCN)C(=O)N[C@@H](CCCCN)C(=O)N[C@@H](CCCNC(=N)N)C(=O)N[C@@H](Cc3ccccc3)C(=O)N[C@@H](CO)C(=O)N[C@@H](Cc3ccccc3)C(=O)N[C@@H](CCCCN)C(=O)N[C@@H](CCCCN)C(=O)N[C@@H](CO)C(=O)N[C@@H](Cc3ccccc3)C(=O)N[C@@H](CCCCN)C(=O)N[C@@H](CC(C)C)C(=O)N[C@@H](CO)C(=O)NCC(=O)N[C@@H](Cc3ccccc3)C(=O)N[C@@H](CO)C(=O)N[C@@H](Cc3ccccc3)C(=O)N[C@@H](CCCCN)C(=O)N[C@@H](CCCCN)C(=O)N[C@@H](CC(N)=O)C(=O)N[C@@H](CCCCN)C(=O)N[C@@H](CCCCN)C(N)=O)C1=O)c1ccccc1-2 (stereo partly specified) ([Mpa](X2)KKKKKRFSFKKSFKLSGFSFKKNKK-NH2) | 1200 nM | 6.5 µM | Active | 5.4 | 
7 | Not Active | Not Active | H-DDDDDRASADDSADLSGASADDDDD-OH |  |  |  |  | 
8 | Not Active | Not Active | H-GGDYDKIGKNDA-OH |  |  |  |  | 
9 | Active | Active | H-KKKGKKNSSKKFFFFSKFKLSRKKK-NH2 |  |  |  |  | 
